# PGC1a Ac signal = raises PGC1a acetylation signal in U2OS cells | 350,000 tested, 0.21% active | activation, % at 15.6 µM | U2OS PGC1a acetylation AlphaScreen, overnight;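 active = every replicate reaching activation of at least 50%, whatever the mean replicate activation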;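 note: hits raise the AlphaScreen acetylation signal above neutral controls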
#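 Incubation: overnight compound treatment, 37 °C. System: U2OS cells transduced with flag-tagged PGC1a and GCN5 acetyltransferase. Detection: AlphaScreen lysate read. Compound: single-point compound dosing.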
# Hits are given with their value; . = inactive. The list is a sample of the results.
SMILES,PGC1a Ac signal
COC(=O)c1ccc[n+](CC(=O)c2ccc(Br)cc2)c1,.
CCOc1ccc(N2C(=O)Cc3ccccc3C2=O)cc1,.
COCCn1c(C)c(C)c2c(NCCc3ccccc3)ncnc21,.
C[C@H](CO)N1C[C@H](C)[C@@H](CN(C)Cc2ccc(C(F)(F)F)cc2)OCc2cnnn2CCCC1=O,.
CCc1nnc(N/N=C/c2c(Cl)cccc2Cl)n1N,.
CCOc1ccc(CN2CCNC(=O)C2CC(=O)NCc2ccccn2)cc1 (stereo unspecified),.
CC1CCCCN1C(=O)CN(C)S(=O)(=O)c1cccc2nsnc12 (stereo unspecified),.
O=C(O)c1ccc(N/N=C/C(Br)=C/c2ccccc2)cc1,54.0
CC(=O)c1cccc(-n2nnnc2SCC(=O)NNC(=O)C(C)C)c1,.
CC1CC1C(=O)OCC(=O)NCc1ccc(Cl)cc1 (stereo unspecified),55
Cc1c(C(=O)Nc2ccc3c(c2)OCCO3)sc2nc(-c3ccccc3)cn12,62
Cc1ccccc1CSc1nnc(-c2ccco2)n1Cc1ccco1,.
CC(C)CC(OC(=O)c1cccs1)C(=O)NCc1ccco1 (stereo unspecified),86
O=C(C/C=N/OCc1c(Cl)cccc1Cl)c1cnc(-c2ccccc2)s1,.
C=CCNS(=O)(=O)c1cccc2cc(C(=O)O)c(O)cc12,.
CC(c1n[nH]c(=S)n1Cc1ccccc1)N(C)C (stereo unspecified),.
COc1cccc(NC(=O)CN(C)C(=O)CNC(=O)c2ccccc2F)c1,.
CCOc1ccnc(OCC)c1Br,.
O=C1C(c2ccccc2)C(c2ccccc2)NC(c2ccccc2)C1c1ccccc1 (stereo unspecified),55
CCn1c(SCC(N)=O)nnc1C(C)C,.
CCOC(=O)COc1ccc(/C=C/[N+](=O)[O-])c(OCC(=O)OCC)c1,77
OCc1ccc2c(c1)c(-c1ccc3c(c1)OCCO3)c(-c1ccccc1)n2-c1ccccc1,178
COc1cc(CNCCN2CCOCC2)ccc1OCc1ccc(Cl)cc1Cl,.
Cc1cc(N2CCN(C)CC2)nc2ccc(NC(=S)N3CCN(c4cccc(Cl)c4)CC3)cc12,.
C[C@H](CO)N1C[C@H](C)[C@H](CN(C)C(=O)CN(C)C)Oc2cc(-c3cncnc3)ccc2S1(=O)=O,.
SMILES,PGC1a Ac signal
O=C(N/N=C/c1ccc([N+](=O)[O-])o1)c1cc2ccccc2o1,329.5
CCC(C)C(NC(=O)C1CCC(C)CC1)C(=O)NCc1cccnc1 (stereo unspecified),54.8
Clc1ccc(CSc2nnc(-c3cccnc3)n2Cc2ccco2)c(Cl)c1,74
CN1C(C(=O)Nc2ccccn2)=C(O)c2sc(Cl)cc2S1(=O)=O,.
C[C@H](CO)N1C[C@H](C)[C@@H](CN(C)C(=O)Nc2ccc(-c3cccs3)cc2)OCc2cnnn2CCCC1=O,.
Clc1ccccc1CN(Cc1ccco1)Cc1nnnn1C1CCCC1,132.4
O=C(c1ccco1)N(Cc1ccc([N+](=O)[O-])cc1)c1ccc(Br)cc1,58
CC1CCCC=CC2CC(OC(=O)CN(C)C)CC2C(O)C=CC(=O)O1 (stereo unspecified),.
C[C@H]1CN([C@@H](C)CO)C(=O)c2cc(C#Cc3ccccc3)cnc2O[C@@H]1CN(C)C(=O)c1ccccc1F,.
CCc1nccn1S(=O)(=O)c1cc(C)c(OC)cc1C,.
COc1ccc2c3c([nH]c2c1)[C@@H](CO)N(C(=O)c1ccccc1)CC31CCN(S(=O)(=O)c2cccs2)CC1,.
COCCCNC(=S)Nc1cc(C)c(C)cc1C,.
O=C(CSc1nc2cc(Cl)ccc2s1)NCC1CCCO1 (stereo unspecified),.
Cc1cccc(S(=O)(=O)N(C)C[C@@H]2OCc3cn(nn3)CCCC(=O)N([C@H](C)CO)C[C@H]2C)c1,.
C/C(=N\NC(=O)CN1CCCCC1)c1ccccc1O,.
C[C@@H]1CN([C@H](C)CO)C(=O)c2cc(C#Cc3cccc(F)c3)cnc2O[C@H]1CN(C)CC1CCCC1,58
COc1ccc(C2NC(=S)NC3=C2CCCC3=C2SCCS2)cc1 (stereo unspecified),.
COCC(=O)Nc1ccc2c(c1)OC[C@@H](C)N(C(=O)c1ccccn1)C[C@@H](C)[C@@H](OC)CN(C)C2=O,.
c1cncc(CNc2ncnc3ccc(-c4ccoc4)cc23)c1,.

# Bioassay records deposited in PubChem by Broad Institute.
